This is an account of results in ChEMBL document CHEMBL1156100, “Design and synthesis of a simplified inhibitor for XIAP-BIR3 domain” (Bioorg Med Chem Lett, 2009).

The Ki is the dissociation constant of the complex between target and ligand, obtained from inhibition or displacement.

Molecules are shown by their SMILES. Active and inactive are the calls of the source. The rule behind the calls is not given here.

In one test the target is T1, E3 ubiquitin-protein ligase XIAP (Homo sapiens, UniProt P98170). As to the kind of experiment: Inhibition of XIAP BIR3 domain at 100 uM by competitive fluorescence polarization binding assay. A general note: In fluorescence polarisation assays a small probe gives low polarisation when free and higher when bound to something large.
T1 sequence (P98170 whole entry, the tested form may be a part): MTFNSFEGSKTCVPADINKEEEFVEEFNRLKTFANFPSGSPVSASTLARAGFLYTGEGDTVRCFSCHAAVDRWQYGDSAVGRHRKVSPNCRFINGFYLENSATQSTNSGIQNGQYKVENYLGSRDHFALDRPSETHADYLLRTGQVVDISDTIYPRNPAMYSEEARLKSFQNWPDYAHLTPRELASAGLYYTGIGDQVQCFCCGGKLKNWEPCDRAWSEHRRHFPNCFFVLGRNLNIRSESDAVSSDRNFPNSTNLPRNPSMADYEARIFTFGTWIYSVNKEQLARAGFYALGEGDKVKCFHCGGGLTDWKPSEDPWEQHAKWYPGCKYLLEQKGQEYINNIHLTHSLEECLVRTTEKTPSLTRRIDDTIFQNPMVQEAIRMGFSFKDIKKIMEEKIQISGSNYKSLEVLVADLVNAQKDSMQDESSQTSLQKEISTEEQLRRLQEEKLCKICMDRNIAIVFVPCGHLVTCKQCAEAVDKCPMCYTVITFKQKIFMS
`C[C@H](N)C(=O)Nc1nc2c(s1)CCCCC2C(=O)NC(c1ccccc1)c1ccccc1` (stereo partly drawn): the outcome was inactive.
The same measure, in the same setting: the same measure for `CN[C@@H](C)C(=O)Nc1nc2c(s1)CCCCC2C(=O)NC1CCCc2ccccc21` (stereo partly drawn): “inactive”; for `CN[C@@H](C)C(=O)Nc1nc2c(s1)CCCCC2C(=O)NCc1ccccc1` (stereo partly drawn): “inactive”; for `C[C@H](N)C(=O)Nc1nc2c(s1)CCCCC2C(=O)NC1CCCc2ccccc21` (stereo partly drawn): “inactive”.
On the same count and under the same terms, as for `CN[C@@H](C)C(=O)Nc1nc2c(s1)CCCCC2C(=O)NC(c1ccccc1)c1ccccc1` (stereo partly drawn), the entry is “inactive”; as for `C[C@H](N)C(=O)Nc1nc2c(s1)CCCCC2C(=O)NCc1ccccc1` (stereo partly drawn), “inactive”.

A further test addresses T1, E3 ubiquitin-protein ligase XIAP. As to the kind of experiment: Inhibition of XIAP BIR3 domain by competitive fluorescence polarization binding assay. Summed up: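 Competitive fluorescence polarization displacement assay using the XIAP BIR3 domain, with BV6 run in parallel as the reference compound. Binding affinity is expressed as Ki.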
For the molecule `CN[C@@H](C)C(=O)Nc1nc2c(s1)CCC2C(=O)NC1CCCc2ccccc21` (mixture of isomers), the affinity, expressed as Ki, was 37 µM.
Same read-out and setting: the same measure for `CN[C@@H](C)C(=O)Nc1nc2c(s1)CC[C@H]2C(=O)N[C@@H]1CCCc2ccccc21`: 5.58 µM.

For a further test the target is unchanged. Description: Inhibition of XIAP BIR3 domain at 10 to 100 uM by competitive fluorescence polarization binding assay.
As to `CN[C@@H](C)C(=O)Nc1nc2c(s1)CCC2C(=O)NC1CCCc2ccccc21` (mixture of isomers), the result was Active.
For `CN[C@@H](C)C(=O)Nc1nc2c(s1)CCC2C(=O)NC(c1ccccc1)c1ccccc1` (stereo partly drawn), the outcome was Active.
On the same count and under the same terms, as for `CN[C@@H](C)C(=O)Nc1nc2c(s1)CCC2C(=O)NCc1ccccc1` (stereo partly drawn), the entry is “Active”; as for `C[C@H](N)C(=O)Nc1nc2c(s1)CCC2C(=O)NCc1ccccc1` (stereo partly drawn), “Active”; as for `C[C@H](N)C(=O)Nc1nc2c(s1)CCC2C(=O)NC(c1ccccc1)c1ccccc1` (stereo partly drawn), “Active”.
`C[C@H](N)C(=O)Nc1nc2c(s1)CCC2C(=O)NC1CCCc2ccccc21` (stereo partly drawn): the outcome was Active.

The target is the same in a further test. As to the kind of experiment: Inhibition of XIAP BIR3 domain at 10 to 100 uM by competitive fluorescence polarization binding assay relative to 1 uM BV6 control.
`CN[C@@H](C)C(=O)Nc1nc2c(s1)CCC2C(=O)NC1CCCc2ccccc21` (mixture of isomers): the outcome was inactive.
On the same count and under the same terms, as for `CN[C@@H](C)C(=O)Nc1nc2c(s1)CC[C@H]2C(=O)N[C@@H]1CCCc2ccccc21`, the entry is “Active”; as for `CN[C@@H](C)C(=O)Nc1nc2c(s1)CC[C@H]2C(=O)N[C@H]1CCCc2ccccc21`, “inactive”.
For `CN[C@@H](C)C(=O)Nc1nc2c(s1)CC[C@@H]2C(=O)NC1CCCc2ccccc21` (mixture of isomers), the outcome was inactive.
